# Results reported in ChEMBL document CHEMBL3585281, “Antibacterial Labdane Diterpenoids from Vitex vestita” (2015).
# How the values were obtained:
# Assay type in all cases: functional
# Bacillus cereus [1] = test: Antibacterial activity against Bacillus cereus CIP 6624 after 18 hrs by agar dilution method; conditions: CIP 6624, 18 h
# Outline: (§1)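 Agar-dilution MIC against Gram-positive strains. Compounds in DMSO, geometric dilutions giving final 100−0.75 mg/L in Mueller Hinton agar. Strains grown 18 h at 37 °C in trypticase soy broth, diluted in sterile water, spotted by Steers inoculator (about 1000 UFC/spot). Plates incubated 18 h at 37 °C; DMSO blank; ofloxacin positive control. MIC = lowest concentration with no visible growth.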
# Bacillus cereus [2] = test: Antibacterial activity against Bacillus cereus N190 after 18 hrs by agar dilution method; conditions: N190, 18 h; outline: as §1
# Bacillus cereus [3] = test: Antibacterial activity against Bacillus cereus N258 after 18 hrs by agar dilution method; conditions: N258, 18 h; outline: as §1
# Bacillus cereus [4] = test: Antibacterial activity against Bacillus cereus N349 after 18 hrs by agar dilution method; conditions: N349, 18 h; outline: as §1
# Bacillus spizizenii = test: Antibacterial activity against Bacillus subtilis ATCC 6633 after 18 hrs by agar dilution method; conditions: ATCC 6633, 18 h; outline: as §1
# Corynebacterium striatum = test: Antibacterial activity against Corynebacterium striatum N840 after 18 hrs by agar dilution method; conditions: N840, 18 h; outline: as §1
# Enterococcus avium = test: Antibacterial activity against Enterococcus avium CIP 104053 after 18 hrs by agar dilution method; conditions: CIP 104053, 18 h; outline: as §1
# [5] = tested on: Enterococcus casseliflavus; test: Antibacterial activity against Enterococcus casseliflavus N487 after 18 hrs by agar dilution method; conditions: N487, 18 h; outline: as §1
# [6] = tested on: Enterococcus casseliflavus; test: Antibacterial activity against Enterococcus casseliflavus CIP 103018 after 18 hrs by agar dilution method; conditions: CIP 103018, 18 h; outline: as §1
# Enterococcus durans = test: Antibacterial activity against Enterococcus durans CIP 104999 after 18 hrs by agar dilution method; conditions: CIP 104999, 18 h; outline: as §1
# Enterococcus faecalis [7] = test: Antibacterial activity against Enterococcus faecalis CIP 103214 after 18 hrs by agar dilution method; conditions: CIP 103214, 18 h; outline: as §1
# Enterococcus faecalis [8] = test: Antibacterial activity against Enterococcus faecalis CIP 104676 after 18 hrs by agar dilution method; conditions: CIP 104676, 18 h; outline: as §1
# Enterococcus faecalis [9] = test: Antibacterial activity against Enterococcus faecalis N491 after 18 hrs by agar dilution method; conditions: N491, 18 h; outline: as §1
# Enterococcus faecalis [10] = test: Antibacterial activity against Enterococcus faecalis N518 after 18 hrs by agar dilution method; conditions: N518, 18 h; outline: as §1
# Enterococcus faecalis [11] = test: Antibacterial activity against Enterococcus faecalis N520 after 18 hrs by agar dilution method; conditions: N520, 18 h; outline: as §1
# Enterococcus faecium [12] = test: Antibacterial activity against Enterococcus faecium CIP 103014 after 18 hrs by agar dilution method; conditions: CIP 103014, 18 h; outline: as §1
# Enterococcus faecium [13] = test: Antibacterial activity against Enterococcus faecium CIP 107387 after 18 hrs by agar dilution method; conditions: CIP 107387, 18 h; outline: as §1
# Enterococcus faecium [14] = test: Antibacterial activity against Enterococcus faecium N490 after 18 hrs by agar dilution method; conditions: N490, 18 h; outline: as §1
# Enterococcus faecium [15] = test: Antibacterial activity against Enterococcus faecium N507 after 18 hrs by agar dilution method; conditions: N507, 18 h; outline: as §1
# Enterococcus faecium [16] = test: Antibacterial activity against Enterococcus faecium N733 after 18 hrs by agar dilution method; conditions: N733, 18 h; outline: as §1
# Enterococcus faecium [17] = test: Antibacterial activity against Enterococcus faecium N823 after 18 hrs by agar dilution method; conditions: N823, 18 h; outline: as §1
# Enterococcus gallinarum [18] = test: Antibacterial activity against Enterococcus gallinarum CIP 105985 after 18 hrs by agar dilution method; conditions: CIP 105985, 18 h; outline: as §1
# Enterococcus gallinarum [19] = test: Antibacterial activity against Enterococcus gallinarum N489 after 18 hrs by agar dilution method; conditions: N489, 18 h; outline: as §1
# Enterococcus gallinarum [20] = test: Antibacterial activity against Enterococcus gallinarum N492 after 18 hrs by agar dilution method; conditions: N492, 18 h; outline: as §1
# Enterococcus hirae = test: Antibacterial activity against Enterococcus hirae CIP 5855 after 18 hrs by agar dilution method; conditions: CIP 5855, 18 h; outline: as §1
# Listeria innocua = test: Antibacterial activity against Listeria innocua E044 after 18 hrs by agar dilution method; conditions: E044, 18 h; outline: as §1
# Listeria monocytogenes [21] = test: Antibacterial activity against Listeria monocytogenes CIP 103575 after 18 hrs by agar dilution method; conditions: CIP 103575, 18 h; outline: as §1
# Listeria monocytogenes [22] = test: Antibacterial activity against Listeria monocytogenes N783 after 18 hrs by agar dilution method; conditions: N783, 18 h; outline: as §1
# Listeria monocytogenes [23] = test: Antibacterial activity against Listeria monocytogenes N836 after 18 hrs by agar dilution method; conditions: N836, 18 h; outline: as §1
# Listeria monocytogenes [24] = test: Antibacterial activity against Listeria monocytogenes N851 after 18 hrs by agar dilution method; conditions: N851, 18 h; outline: as §1
# Staphylococcus aureus [25] = test: Antibacterial activity against Staphylococcus aureus ATCC 25923 after 18 hrs by agar dilution method; conditions: ATCC 25923, 18 h; outline: as §1
# Staphylococcus aureus [26] = test: Antibacterial activity against Staphylococcus aureus ATCC 9144 oxford after 18 hrs by agar dilution method; outline: as §1
# Staphylococcus aureus [27] = test: Antibacterial activity against Staphylococcus aureus CIP 483 after 18 hrs by agar dilution method; conditions: CIP 483, 18 h; outline: as §1
# Staphylococcus aureus [28] = test: Antibacterial activity against Staphylococcus aureus CIP 53154 after 18 hrs by agar dilution method; conditions: CIP 53154, 18 h; outline: as §1
# Staphylococcus aureus [29] = test: Antibacterial activity against Staphylococcus aureus CIP 53156 after 18 hrs by agar dilution method; conditions: CIP 53156, 18 h; outline: as §1
# Staphylococcus aureus [30] = test: Antibacterial activity against Staphylococcus aureus CIP 5710 after 18 hrs by agar dilution method; conditions: CIP 5710, 18 h; outline: as §1
# Staphylococcus aureus [31] = test: Antibacterial activity against Staphylococcus aureus CIP 7625 after 18 hrs by agar dilution method; conditions: CIP 7625, 18 h; outline: as §1
# Staphylococcus aureus [32] = test: Antibacterial activity against Staphylococcus aureus CRBIP 2121 after 18 hrs by agar dilution method; conditions: CRBIP 2121, 18 h; outline: as §1
# [33] = tested on: Staphylococcus epidermidis; test: Antibacterial activity against Staphylococcus epidermidis CIP 53124 after 18 hrs by agar dilution method; conditions: CIP 53124, 18 h; outline: as §1
# [34] = tested on: Staphylococcus haemolyticus; test: Antibacterial activity against Staphylococcus haemolyticus CIP 8156 after 18 hrs by agar dilution method; conditions: CIP 8156, 18 h; outline: as §1
# [35] = tested on: Staphylococcus intermedius; test: Antibacterial activity against Staphylococcus intermedius N987 after 18 hrs by agar dilution method; conditions: N987, 18 h; outline: as §1
# [36] = tested on: Staphylococcus lugdunensis; test: Antibacterial activity against Staphylococcus lugdunensis ATCC 43809 after 18 hrs by agar dilution method; conditions: ATCC 43809, 18 h; outline: as §1
# [37] = tested on: Staphylococcus saprophyticus; test: Antibacterial activity against Staphylococcus saprophyticus CIP 76125 after 18 hrs by agar dilution method; conditions: CIP 76125, 18 h; outline: as §1
# [38] = tested on: Staphylococcus saprophyticus; test: Antibacterial activity against Staphylococcus saprophyticus E260 after 18 hrs by agar dilution method; conditions: E260, 18 h; outline: as §1
# Mammaliicoccus sciuri = test: Antibacterial activity against Staphylococcus sciuri N993 after 18 hrs by agar dilution method; conditions: N993, 18 h; outline: as §1
# Streptococcus agalactiae = test: Antibacterial activity against Streptococcus agalactiae CIP 103227 after 18 hrs by agar dilution method; conditions: ATCC 13813, 18 h; outline: as §1
smiles,measurement,setting,value
CN[C@H](CC(C)C)C(=O)N[C@H]1C(=O)N[C@@H](CC(N)=O)C(=O)N[C@H]2C(=O)N[C@H]3C(=O)N[C@H](C(=O)N[C@H](C(=O)O)c4cc(O)cc(O)c4-c4cc3ccc4O)[C@H](O)c3ccc(c(Cl)c3)Oc3cc2cc(c3O[C@@H]2O[C@H](CO)[C@@H](O)[C@H](O)[C@H]2O[C@H]2C[C@](C)(N)[C@H](O)[C@H](C)O2)Oc2ccc(cc2Cl)[C@H]1O [VANCOMYCIN],MIC,Bacillus cereus [1],0.3 µM
same,MIC,Bacillus cereus [2],0.3 µM
same,MIC,Bacillus cereus [3],0.3 µM
same,MIC,Bacillus cereus [4],0.6 µM
same,MIC,Bacillus spizizenii,0.1 µM
same,MIC,Corynebacterium striatum,0.3 µM
same,MIC,Enterococcus avium,0.3 µM
same,MIC,[5],2.7 µM
same,MIC,[6],2.7 µM
same,MIC,Enterococcus durans,0.3 µM
same,MIC,Enterococcus faecalis [7],1.3 µM
same,MIC,Enterococcus faecalis [8],5 µM
same,MIC,Enterococcus faecalis [9],> 86 µM
same,MIC,Enterococcus faecalis [10],0.6 µM
same,MIC,Enterococcus faecalis [11],0.6 µM
same,MIC,Enterococcus faecium [12],0.3 µM
same,MIC,Enterococcus faecium [13],> 86 µM
same,MIC,Enterococcus faecium [14],22 µM
same,MIC,Enterococcus faecium [15],0.6 µM
same,MIC,Enterococcus faecium [16],> 86 µM
same,MIC,Enterococcus faecium [17],> 86 µM
same,MIC,Enterococcus gallinarum [18],5 µM
same,MIC,Enterococcus gallinarum [19],5 µM
same,MIC,Enterococcus gallinarum [20],5 µM
same,MIC,Enterococcus hirae,0.3 µM
same,MIC,Listeria innocua,0.3 µM
same,MIC,Listeria monocytogenes [21],0.3 µM
same,MIC,Listeria monocytogenes [22],0.3 µM
same,MIC,Listeria monocytogenes [23],0.3 µM
same,MIC,Listeria monocytogenes [24],0.3 µM
same,MIC,Staphylococcus aureus [25],0.6 µM
same,MIC,Staphylococcus aureus [26],0.2 µM
same,MIC,Staphylococcus aureus [27],0.6 µM
same,MIC,Staphylococcus aureus [28],0.6 µM
same,MIC,Staphylococcus aureus [29],0.3 µM
same,MIC,Staphylococcus aureus [30],0.6 µM
same,MIC,Staphylococcus aureus [31],2.7 µM
same,MIC,Staphylococcus aureus [32],2.7 µM
same,MIC,[33],0.6 µM
same,MIC,[34],0.6 µM
same,MIC,[35],0.6 µM
same,MIC,[36],0.6 µM
same,MIC,[37],0.6 µM
same,MIC,[38],0.6 µM
same,MIC,Mammaliicoccus sciuri,0.6 µM
same,MIC,Streptococcus agalactiae,0.3 µM
